Source: ChEMBL document CHEMBL4616587, “Kolavenic acid analog restores growth in HSET-overproducing fission yeast cells and multipolar mitosis in MDA-MB-231 human cells” (Bioorg Med Chem, 2020)
The source made the active and inactive calls. The calls are words filed in the database; no cut-off is given here.

What was measured:
[1] = tested on: Schizosaccharomyces pombe; assay: Inhibition of tubulin in Schizosaccharomyces pombe TY27 overexpressing GFP-HSET assessed as growth restoring activity incubated for 3 days by agar plate-based method
In short: (§1)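 Fission yeast TY27: drug-sensitive YA8 background (h+ bfr1::ura4+ pmd1::hisG leu1 ura4) carrying the pREP41-GFP-HSET plasmid, with the pREP41-GFP vector strain TY26 alongside. Simple plate assay on rich YE5S agar plates, read as restoration of growth of the HSET-overproducing cells. Screened set included SCADS Inhibitor Kits and inhibitors aimed at tubulin or Eg5.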

[2] = tested on: Schizosaccharomyces pombe; assay: Inhibition of HSET in Schizosaccharomyces pombe TY27 overexpressing GFP-HSET assessed as inhibition of HSET overproduction-induced lethal growth defects by measuring growth restoring activity incubated for 3 days by agar plate-based method; in short: as §1
[3] = tested on: Schizosaccharomyces pombe; assay: Inhibition of HSET in Schizosaccharomyces pombe TY27 overexpressing GFP-HSET assessed as inhibition of HSET overproduction-induced lethal growth defects by measuring growth restoring activity at 25 ng/spot incubated for 3 days by agar plate-based method; in short: as §1
[4] = tested on: Schizosaccharomyces pombe; assay: Inhibition of HSET in Schizosaccharomyces pombe TY27 overexpressing GFP-HSET assessed as inhibition of HSET overproduction-induced lethality by measuring cell growth at 0.25 uM incubated for 2 to 3 days (reference value: 8%); set-up: scale not given: the % may be the effect or the level left
[5] = tested on: Schizosaccharomyces pombe; assay: Inhibition of HSET in Schizosaccharomyces pombe TY27 overexpressing GFP-HSET assessed as inhibition of HSET overproduction-induced lethality by measuring cell viability at 0.25 uM incubated for 2 to 3 days relative to control
[6] = tested on: Schizosaccharomyces pombe; assay: (§2) Inhibition of HSET in Schizosaccharomyces pombe TY27 overexpressing GFP-HSET assessed as reversion of HSET-induced lethal abnormal monopolar spindle formation to bipolar formation by measuring cells containing monopolar spindles at 0.01 ug/ml incubated for 2 days by wide field inverted epifluorescence microscopic method (reference value: 76%); set-up: scale not given: the % may be the effect or the level left
[7] = tested on: Schizosaccharomyces pombe; assay: as §2, with “0.1” for “0.01”; set-up: scale not given: the % may be the effect or the level left
[8] = biological target: T1, Kinesin-like protein KIFC1 (Homo sapiens) (UniProt Q9BW19); assay: (§3) Inhibition of HSET in human MDA-MB-231 cells overexpressing HSET and possessing supernumerary centrosomes assessed as inhibition of centrosome clustering by measuring bipolar spindle formation at 20 uM incubated for 24 hrs by Hoechst 33342 staining based fluorescence microscopic method relative to control; assay type: cell-based; set-up: scale not given: the % may be the effect or the level left
T1 sequence (whole entry): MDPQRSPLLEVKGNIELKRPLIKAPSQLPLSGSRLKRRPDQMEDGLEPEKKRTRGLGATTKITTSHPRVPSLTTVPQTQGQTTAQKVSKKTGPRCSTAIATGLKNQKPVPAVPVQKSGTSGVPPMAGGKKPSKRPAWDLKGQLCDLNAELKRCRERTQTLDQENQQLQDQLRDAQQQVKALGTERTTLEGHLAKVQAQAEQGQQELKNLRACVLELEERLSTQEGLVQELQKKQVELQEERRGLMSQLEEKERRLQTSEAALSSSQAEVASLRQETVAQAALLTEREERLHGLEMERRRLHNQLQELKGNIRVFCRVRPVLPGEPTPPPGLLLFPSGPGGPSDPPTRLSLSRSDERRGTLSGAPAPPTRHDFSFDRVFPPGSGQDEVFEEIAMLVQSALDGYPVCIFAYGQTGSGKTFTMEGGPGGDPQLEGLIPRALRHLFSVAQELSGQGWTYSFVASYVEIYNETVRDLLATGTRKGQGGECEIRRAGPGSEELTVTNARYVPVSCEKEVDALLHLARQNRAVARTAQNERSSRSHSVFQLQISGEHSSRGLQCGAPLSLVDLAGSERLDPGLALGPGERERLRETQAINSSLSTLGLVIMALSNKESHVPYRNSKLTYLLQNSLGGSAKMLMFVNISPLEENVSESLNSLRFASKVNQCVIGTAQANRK

[9] = biological target: T1, Kinesin-like protein KIFC1 (Homo sapiens); assay: as §3, with “40” for “20”; assay type: cell-based; set-up: scale not given: the % may be the effect or the level left
[10] = biological target: T1, Kinesin-like protein KIFC1 (Homo sapiens); assay: as §3, with “increase in multipolar” for “bipolar”; assay type: cell-based; set-up: scale not given: the % may be the effect or the level left
[11] = biological target: T1, Kinesin-like protein KIFC1 (Homo sapiens); assay: as §3, with “increase in multipolar” for “bipolar”, “40” for “20”; assay type: cell-based; set-up: scale not given: the % may be the effect or the level left
MDA-MB-231 = assay: Antiproliferative activity against human MDA-MB-231 cells assessed as inhibition of cell viability incubated for 48 hrs by MTT assay; assay type: functional, cell-based; conditions: MDA-MB-231, 48 h
WI-38 = assay: Antiproliferative activity against human WI38 cells assessed as inhibition of cell viability incubated for 48 hrs by MTT assay; assay type: functional, cell-based; conditions: WI-38, 48 h
[12] = biological target: T1, Kinesin-like protein KIFC1 (Homo sapiens); assay: (§4) Inhibition of HSET in human MDA-MB-231 cells overexpressing HSET and possessing supernumerary centrosomes assessed as inhibition of centrosome clustering by measuring increase in multipolar spindle formation incubated for 24 hrs by Hoechst 33342 staining based fluorescence microscopic method; assay type: cell-based
[13] = tested on: Schizosaccharomyces pombe; assay: Inhibition of HSET in Schizosaccharomyces pombe TY27 overexpressing GFP-HSET assessed as inhibition of HSET overproduction-induced lethality by measuring increase in cell viability at 0.25 uM incubated for 2 to 3 days relative to control
[14] = tested on: Schizosaccharomyces pombe; assay: Inhibition of HSET in Schizosaccharomyces pombe TY27 overexpressing GFP-HSET assessed as inhibition of HSET overproduction-induced lethality by measuring cell growth at 3.3 uM incubated for 2 to 3 days (reference value: 5%); set-up: scale not given: the % may be the effect or the level left
[15] = tested on: Schizosaccharomyces pombe; assay: Inhibition of HSET in Schizosaccharomyces pombe TY27 overexpressing GFP-HSET assessed as inhibition of HSET overproduction-induced lethality by measuring cell viability at 3.3 uM incubated for 2 to 3 days relative to control
[16] = tested on: Schizosaccharomyces pombe; assay: as §2, with “1” for “0.01”; set-up: scale not given: the % may be the effect or the level left
[17] = biological target: T1, Kinesin-like protein KIFC1 (Homo sapiens); assay: as §4, with “formation at 250 uM” for “formation”; assay type: cell-based
[18] = tested on: Schizosaccharomyces pombe; assay: Inhibition of HSET in Schizosaccharomyces pombe TY27 overexpressing GFP-HSET assessed as inhibition of HSET overproduction-induced lethality by measuring increase in cell viability at 3.3 uM incubated for 2 to 3 days relative to control
[19] = tested on: Schizosaccharomyces pombe; assay: Inhibition of HSET in Schizosaccharomyces pombe TY27 overexpressing GFP-HSET assessed as inhibition of HSET overproduction-induced lethal growth defects by measuring growth restoring activity at 6.25 to 50 ug/spot incubated for 3 days by agar plate-based method; in short: as §1
[20] = tested on: Schizosaccharomyces pombe; assay: Inhibition of HSET in Schizosaccharomyces pombe TY27 overexpressing GFP-HSET assessed as inhibition of HSET overproduction-induced lethality by measuring cell growth at 2.8 uM incubated for 2 to 3 days (reference value: 6%); set-up: scale not given: the % may be the effect or the level left
[21] = tested on: Schizosaccharomyces pombe; assay: Inhibition of HSET in Schizosaccharomyces pombe TY27 overexpressing GFP-HSET assessed as inhibition of HSET overproduction-induced lethality by measuring cell viability at 2.8 uM incubated for 2 to 3 days relative to control
[22] = tested on: Schizosaccharomyces pombe; assay: Inhibition of HSET in Schizosaccharomyces pombe TY27 overexpressing GFP-HSET assessed as inhibition of HSET overproduction-induced lethality by measuring increase in cell viability at 2.8 uM incubated for 2 to 3 days relative to control
[23] = tested on: Schizosaccharomyces pombe; assay: Inhibition of Eg5 in Schizosaccharomyces pombe TY27 overexpressing GFP-HSET assessed as growth restoring activity incubated for 3 days by agar plate-based method; in short: as §1

CC(=O)O[C@H]1C(=O)[C@@]2(C)[C@H]([C@H](OC(=O)c3ccccc3)[C@]3(O)C[C@H](OC(=O)[C@H](O)[C@@H](NC(=O)c4ccccc4)c4ccccc4)C(C)=C1C3(C)C)[C@]1(OC(C)=O)CO[C@@H]1C[C@@H]2O
inhibition [1]: inactive

CCCc1cc(C(=O)N[C@H](Cc2ccc(-c3cccc(OC(F)(F)F)c3)nc2)C(=O)N[C@@H]2CCNC2)sc1C
growth restoration (qualitative) [2]: Dose-dependent effect

C/C=C(\C)C(=O)O[C@@H]1C[C@@H](C)[C@@](C)(CC/C(C)=C/C(=O)O)[C@@H]2CCC=C(C)[C@]12C
growth restoration (qualitative) [2]: Dose-dependent effect
inhibition [3]: inactive
Activity [4]: 13%
Activity [5]: 89%
Activity [6]: 53%
Activity [7]: 12%
Activity [8]: 49%
Activity [9]: 23%
Activity [10]: 44%
Activity [11]: 77%
IC50 (MDA-MB-231): 81.9 µM
IC50 (WI-38): 100 µM
inhibition [12]: Dose-dependent effect
fold change (FC) [13]: > 2

CC1=CCC[C@@H]2[C@@](C)(CC/C(C)=C/C(=O)O)[C@H](C)CC[C@@]12C [KOLAVENIC ACID]
growth restoration (qualitative) [2]: Dose-dependent effect
Activity [14]: 8%
Activity [15]: 59%
Activity [7]: 50%
Activity [16]: 7%
IC50 (MDA-MB-231): 272 µM
IC50 (WI-38): 265 µM
inhibition [17]: inactive
fold change (FC) [18]: > 2

COc1cccc2c1C(=O)c1c(O)c3c(c(O)c1C2=O)C[C@@](O)(C(=O)CO)C[C@@H]3O[C@H]1C[C@H](N)[C@H](O)[C@H](C)O1 [DOXORUBICIN]
IC50 (MDA-MB-231): 4.4 µM

CC(=O)O[C@@H]1C[C@@]2(C)C(C)=CCC[C@@H]2[C@@](C)(CC/C(C)=C/C(=O)O)[C@@H]1C
growth restoration (qualitative) [2]: Dose-dependent effect
inhibition [19]: inactive
Activity [20]: 8%
Activity [21]: 81%
Activity [7]: 49%
Activity [16]: 11%
IC50 (MDA-MB-231): 261 µM
IC50 (WI-38): 265 µM
inhibition [17]: inactive
fold change (FC) [22]: > 2

CC[C@]1(O)C[C@H]2CN(CCc3c([nH]c4ccccc34)[C@@](C(=O)OC)(c3cc4c(cc3OC)N(C)[C@H]3[C@@](O)(C(=O)OC)[C@H](OC(C)=O)[C@]5(CC)C=CCN6CC[C@]43[C@@H]65)C2)C1
inhibition [1]: inactive

COC(=O)Nc1nc2cc(C(=O)c3cccs3)ccc2[nH]1
inhibition [1]: inactive

CCOC(=O)C1=C(C)NC(=S)NC1c1cccc(O)c1 (centres undefined)
inhibition [23]: inactive
